In the library only some 2.6% were active in any assay of this set; here they are far more common.
CHT inh: inhibitors of human choline transporter CHT; High affinity choline transporter 1 (Homo sapiens), Q9GZV3; actives 0.86% (n = 310,000); CHT-expressing cells, membrane potential dye, choline response; stronger effect = lower value; B-score at 10 µM;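 active means B-score over 3 SD under the library average, and starting fluorescence ratio not unusually high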;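 further: choline stimulus applied at its EC90 after an EC20 pre-addition; B-score computed on integrated fluorescence ratio after choline addition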
Target sequence (Q9GZV3 whole entry, looked up): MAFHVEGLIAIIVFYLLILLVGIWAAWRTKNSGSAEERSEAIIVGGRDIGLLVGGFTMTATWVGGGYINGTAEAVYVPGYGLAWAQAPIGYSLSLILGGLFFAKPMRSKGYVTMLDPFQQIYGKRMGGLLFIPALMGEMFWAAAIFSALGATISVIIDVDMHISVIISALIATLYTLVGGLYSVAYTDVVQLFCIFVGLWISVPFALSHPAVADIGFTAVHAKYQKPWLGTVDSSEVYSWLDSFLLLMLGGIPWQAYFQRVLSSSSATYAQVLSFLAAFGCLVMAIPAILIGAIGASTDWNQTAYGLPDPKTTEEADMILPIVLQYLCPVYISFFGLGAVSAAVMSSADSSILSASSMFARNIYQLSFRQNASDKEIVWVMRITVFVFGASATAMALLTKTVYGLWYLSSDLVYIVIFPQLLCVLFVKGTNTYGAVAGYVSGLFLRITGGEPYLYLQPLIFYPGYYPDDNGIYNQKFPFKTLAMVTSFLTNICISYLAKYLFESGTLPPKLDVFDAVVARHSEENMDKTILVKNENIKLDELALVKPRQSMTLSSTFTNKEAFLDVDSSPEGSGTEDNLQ
T cruzi inh: inhibitors of intracellular T. cruzi growth, primary screen, luminescence, NIH3T3 host cells | T. cruzi beta-gal in NIH3T3, 90 h | AID 1885, 2009 | actives 1.4% (n = 300,000) | inhibition, % (concentration not given with the values);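 active means mean inhibition across valid replicates above about 55%, limit read from the data; inconclusive means mean below that limit but half or more replicates reach it; inactive means mean below it, under half of replicates reach it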;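 further: signal also drops with host cell toxicity which is not excluded here; 0% = plate median of DMSO wells and 100% = zero luminescence signal; higher percent means less beta-gal luminescence so fewer parasites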
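Read-out: Parasite load inhibition, % | Test system: Mouse NIH/3T3 fibroblasts infected with β-gal-expressing T. cruzi Tulahuen C4 | Amount: 5,000 cells/well | Medium: DMEM, 2% fetal bovine serum | Signal: GalScreen β-gal luminescence, detergent lysis, 60 min | Timing: 3 h attach, ≥90 h co-culture | Also added: Tulahuen C4 trypomastigotes, 5000/well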
PolyA inhibitor: polyadenylation inhibitors in yeast reporter cells, primary screen, luminescence, S. cerevisiae | S. cerevisiae SKY197-pL101 polyadenylation reporter, beta-gal luminescence; efflux-impaired pdr1/pdr3 knockout yeast; score 100 = 6 SD above DMSO | activity score, % at 12 µM | actives 0.02% (n = 300,000) | AID 1875, 2009;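 active means lowest replicate activity score at least 50, where 100 means six control SD above control mean; inconclusive means lowest score under 50 but half or more replicates reach 50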;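 further: yeast exposed to compound for 9 h at 30 °C; higher score means more reporter readthrough which indicates perturbed polyadenylation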
CHT PAM: CHT positive allosteric modulators, primary screen, cell-based, membrane potential dye, choline EC20; actives 0.49% (n = 310,000); B-score at 10 µM; High affinity choline transporter 1 (Homo sapiens), Q9GZV3; CHT-expressing cells; stronger effect = higher value; LV-AA mutant CHT in HEK293 cells;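 active means initial fluorescence not abnormally high and integrated response B-score, plate-corrected, over 3 SD above library mean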
CHT block conf: CHT inhibitors, confirmation, cell-based, membrane potential dye, duplicate; shares compounds with CHT inh; CHT-expressing cells, choline membrane potential dye; LV-to-AA substituted CHT, HEK293 cells; CHT activity remaining % of control (stronger effect = lower value), % at 10 µM; actives 70% (n = 2,400);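 active means choline transporter activity left, mean of duplicates at 10 µM, below buffer-only control mean minus 3 SD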;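 further: depolarization triggered by choline at its EC90 following an EC20 pre-addition; 0% = hemicholinium-3 full block and 100% = buffer-only control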
HEK293 CHT ctr: membrane potential effects in parental HEK293, counter-screen for CHT inhibitor project, cell-based, membrane potential dye; shares compounds with CHT inh; choline response; active = decrease or increase beyond buffer ±3SD; membrane potential ratio readout (active if shifted either direction beyond buffer ±3SD; no single direction) at 10 µM; actives 4% (n = 2,400); AID 493222, 2011;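 further: parental cells lack the transporter so any hit is non-specific; ratio is peak minus trough fluorescence over baseline after EC90 choline challenge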
* marks the source's active call; other numbers are inactive results; i = inactive; u = inconclusive; x = no result shown.

SMILES | CHT inh | T cruzi inh | PolyA inhibitor | CHT PAM | CHT block conf | HEK293 CHT ctr
NC(=S)N/N=C1/CCSc2ccc3ccccc3c21 | -5.6* | 38 | -12 | i | 68%* | i
O=C(C[n+]1cccc2ccccc21)c1ccc(Br)cc1 | -9.3* | 8 | -13 | i | 26%* | i
COC(=O)/C(=C(O)\C=C\c1ccccc1[N+](=O)[O-])c1nc2ccccc2[nH]1 | i | 33 | -10 | i | x | x
Cc1cc(C)nc(SCc2nc3nc(C)cc(C)n3c2Br)n1 | i | 9 | -18 | i | x | x
CC(NC(=O)c1ccccc1Br)c1ccc2c(c1)CCCC2 (stereo not given) | i | -1 | 3 | i | x | x
CCCc1nn(C)c(C(N)=O)c1[N+](=O)[O-] | i | 5 | 8 | i | x | x
CCC(C)NS(=O)(=O)c1ccc(NC(=O)c2ccc([N+](=O)[O-])cc2Cl)cc1 (stereo not given) | -8.9* | 17 | -7 | i | i | i
CCc1nnc(NC(=O)CSc2nc(C)cs2)s1 | i | -10 | 8 | i | x | x
Nn1cnc2scc(-c3ccc(Cl)cc3)c2c1=O | i | -15 | -3 | i | x | x
COc1ccc(-c2[nH]c(-c3ccc4c(c3)OCO4)nc2-c2ccccc2)cc1 | i | 47 | -4 | i | x | x
N=c1c2c(n(Cc3ccc([N+](=O)[O-])cc3)c3c1CCC3)CCCC2 | i | 40 | -37 | i | x | x
O=[N+]([O-])/C(C(=C(Cl)Cl)N1CCN(Cc2ccccc2)CC1)=C1\NCCN1Cc1ccc(Cl)nc1 | -13* | 27 | -14 | i | 4.7%* | i
CCOc1ccc2[nH]c(C)cc(=O)c2c1 | i | -3 | -5 | i | x | x
C#CC[N+](CC)(CC)CC#Cc1ccccc1 | -7.7* | -3 | 5 | i | 35%* | i
Cc1ccc(S(=O)(=O)Nc2cc(C(=O)NCCN3CCCC3)ccc2N2CCCCC2)cc1 | -8.6* | 29 | -16 | i | 23%* | 3.8*
O=c1ccn(Cc2ccccc2)c2ccccc12 | i | -28 | 23 | i | x | x
Cc1ccc(/C=C2/SC(=S)N(c3ccc(S(=O)(=O)Nc4nccs4)cc3)C2=O)cc1 | i | -6 | -6 | i | x | x
CN(C)CCCn1c2c(c(SCC(=O)Nc3ccc4c(c3)OCCO4)nc1=O)CCC2 | i | 5 | -14 | i | x | x
O=[N+]([O-])c1ccc(-c2cnc(SCc3ccccc3Cl)[nH]2)cc1 | i | 18 | -1 | i | x | x
NC(=O)CC(NC(=O)c1ccc(Br)cc1)c1ccc(N2CCCCCC2)c([N+](=O)[O-])c1 (stereo not given) | -7.7* | 10 | 0 | i | 59%* | i
CCOCCCn1c(=NC(C)=O)c(C#N)cc2c(=O)n3ccccc3nc21 | i | -8 | 0 | i | x | x
CCN(CC)C(=O)Oc1ccc2oc(=O)cc(-c3cc4cccc(OC)c4o3)c2c1 | i | 31 | -20 | i | x | x
C=CCC1NS(=O)(=O)OC(CCc2ccccc2)C1O (stereo not given) | i | 0 | -6 | i | x | x
Cc1ccc(-c2cccc(CN3CCN(C(C)C)C(CCO)C3)c2)o1 (stereo not given) | -5.3* | 30 | 8 | i | 37%* | i
Cc1ccc(C(=O)C[n+]2cccc3ccccc32)cc1 | -6.5* | 59* | 1 | i | 29%* | i
SMILES | CHT inh | T cruzi inh | PolyA inhibitor | CHT PAM | CHT block conf | HEK293 CHT ctr
CCOC(=O)N1CCN(C(=O)C(c2ccccc2)c2ccccc2)CC1 | -6.5* | -15 | 12 | i | i | -11*
CC1=CC(=O)C(C(C)C)=C/C1=N/OS(=O)(=O)c1ccccc1 | -9.6* | 53 | -60 | i | 64%* | i
COC(=O)C(CC(=O)c1ccccc1)CC(=O)c1ccccc1 | -5* | 1 | 0 | i | i | i
CC(C)c1ccc(N(CC(=O)NCc2cccnc2)S(=O)(=O)c2ccccc2)cc1 | i | 4 | 18 | i | x | x
Cc1ccc(S(=O)(=O)CCC(=O)OC(C)C(=O)N2CCc3ccccc32)cc1 (stereo not given) | -7.4* | 3 | -8 | i | 37%* | i
COc1cc(C(=O)Nc2ccc(NC(=O)c3ccccc3Cl)nc2)cc(OC)c1OC | i | 0 | -8 | i | x | x
CCN1CCN(CCNC(=O)c2ccc3nc(-c4cccc(C)c4)c(-c4cccc(C)c4)nc3c2)CC1 | -8.7* | 48 | -2 | i | 36%* | i
O=C(Nc1cccc(C(=O)N2CCCCC2)c1)c1ccccc1Br | -5.2* | -1 | -13 | i | 25%* | i
CC1CCCN(C(=O)C2CCC(CNc3c(N4CCCCC4)c(=O)c3=O)CC2)C1 (stereo not given) | -6* | -6 | -10 | i | i | i
COc1ccccc1-c1cc(C(F)(F)F)nc(S(C)(=O)=O)n1 | i | -60 | -52 | i | x | x
O=C(Nc1ccc(Cc2ccncc2)cc1)c1cc(F)c(F)cc1Cl | -8.5* | 15 | 12 | i | i | i
COc1cc(/C=C2\S/C(=N/S(=O)(=O)c3ccccc3)NC2=O)c([N+](=O)[O-])cc1OC | -8.2* | -23 | -13 | i | 53%* | i
Nc1nc(Nc2cccc(Cl)c2)n[nH]1 | i | 4 | -2 | i | x | x
CC1(C(=O)N/N=C/c2ccc([N+](=O)[O-])o2)CC1(Br)Br (stereo not given) | i | 50 | -2 | i | x | x
CC(C)NC[C@@H](O)c1ccc(O)c(O)c1 | i | 0 | 1 | i | x | x
O=c1c2cc(NC(=S)NC3CCCCC3)ccc2nc2n1CCCCC2 | -5.4* | 7 | -8 | i | 58%* | i
O=C(CCC1CCCC1)NCCS(=O)(=O)N1CCN(c2ccc(F)cc2)CC1 | -5.2* | -2 | 27 | i | i | i
O=C(Cn1nnc(-c2ccc(Cl)cc2)n1)NC1CCN(Cc2ccccc2)CC1 | i | u | 15 | i | x | x
Cc1cc(-c2nc3cccnc3s2)ccc1NS(=O)(=O)c1ccc2c(c1)OCCO2 | -7.3* | -18 | 2 | i | i | i
Oc1c(Cl)cc(Cl)cc1C=Nc1ccc(Br)cc1 | -6.5* | -13 | -15 | i | 51%* | i
CCN(CC)c1ncnc2c1[nH]c1ccccc12 | -6.6* | -4 | 5 | i | 52%* | i
